For assay [1], the system named is CCRF-CEM. Put plainly: Cytotoxicity against human CCRF-CEM cells after 72 hrs by XTT assay. Format: functional, cell-based. The gist of the method: (§1)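 CCRF-CEM and its Taxol- and vinblastine-resistant sublines were incubated 72 h, then given phenazine methosulfate-XTT for 6 h at 37 °C. Absorbance was read at 450 and 630 nm. IC50 came from median-effect analysis of dose-effect data at six or seven concentrations.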
Background: Formazan colour is commonly taken as a measure of viable cells.

Assay [2] deals with CCRF-CEM. Put plainly: Cytotoxicity against human taxol-resistant CCRF-CEM cells after 72 hrs by XTT assay. The class given is functional, cell-based. The gist of the method:
as §1

For assay [3], the system named is CCRF-CEM. Put plainly: Cytotoxicity against human vinblastine-resistant CCRF-CEM cells after 72 hrs by XTT assay. Format: functional, cell-based. The gist of the method: as §1
For assay [4], the system named is MX1. Briefly: Cytotoxicity against human MX1 cells after 72 hrs by SRB assay. The class given is functional, cell-based. Particulars: MX1, 72 h. Summed up: (§2)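 MX-1 and HCT-116 solid tumor cells were exposed 72 h, with growth read by SRB staining on a microplate spectrophotometer. IC50 came from median-effect analysis of dose-effect data at six or seven concentrations.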

Assay [5] relates to HCT-116. Briefly: Cytotoxicity against human HCT116 cells after 72 hrs by SRB assay. Format: functional, cell-based. Particulars: HCT-116, 72 h. The gist of the method:
as §2
On the technique in general: Sulforhodamine B stains cellular protein and so reports cell mass.

Assay [6] concerns CCRF-CEM. Put plainly: Ratio of IC50 for human taxol-resistant CCRF-CEM cells to IC50 for human CCRF-CEM cells. Format: functional.
Assay [7] deals with CCRF-CEM. Briefly: Ratio of IC50 for human vinblastine-resistant CCRF-CEM cells to IC50 for human CCRF-CEM cells. Format: functional.
The subject of assay [8] is Nucleic Acid. Briefly: Induction of pEGFP-N1 plasmid DNA interstrand cross-linking at 1 to 5 uM by alkaline agarose gel shift assay. Format: nucleic-acid assay.
A short description of assay [9]: Cytotoxicity against human H1299 cells after 72 hrs by Alamar blue assay. Format: functional, cell-based. Particulars: NCI-H1299, 72 h. Summed up: (§3)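 H1299 and PC3 cells were exposed 72 h, then given Alamar blue for 6 h at 37 °C. Absorbance was read at 570 and 600 nm. IC50 came from median-effect analysis of dose-effect data at six or seven concentrations.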
A general note: The colour change of resazurin is a common sign of viable cells or microbes.

Assay [10] has as its system PC-3. Put plainly: Cytotoxicity against human PC3 cells after 72 hrs by Alamar blue assay. To be noted: PC-3, 72 h. Format: functional, cell-based. The gist of the method: as §3
The test system of assay [11] is Nucleic Acid. Briefly: Induction of pEGFP-N1 plasmid DNA interstrand cross-linking at 1 to 20 uM by alkaline agarose gel shift assay. Format: nucleic-acid assay. The gist of the method: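 pEGFP-N1 plasmid DNA (1500 ng) was incubated with compound (1, 10, 20 μM) in 3 mM NaCl/1 mM sodium phosphate pH 7.4/1 mM EDTA for 2 h at 37 °C. It was then BamHI-linearized, ethanol-precipitated and denatured in 0.5 N NaOH-10 mM EDTA. Samples were run on a 0.8% alkaline agarose gel at 4 °C, 18 V for 22 h, stained with ethidium bromide.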

Calls of active or inactive are those of the source. The rule behind the calls is not given here.

Broadly, the IC50 is the concentration needed to halve the response being measured. As to `O=C(Nc1ccc(N(CCCl)CCCl)cc1)Nc1ccc2ncnc(Nc3ccc(Br)cc3)c2c1`, the half-maximal inhibitory concentration (IC50) was 4.64 µM in [1]; 8.79 µM in assay [2]; 7.88 µM in assay [3]; 6.71 µM in assay [4]; 7.79 µM in [5]. Besides, the “Ratio IC50” value in assay [6] is 1.89; in [7] it was 1.7.

Regarding `N[C@@H](Cc1ccc(N(CCCl)CCCl)cc1)C(=O)O`, the result in assay [8] was Active.

Turning to `CC[C@]1(O)C[C@@H]2CN(CCc3c([nH]c4ccccc34)[C@@](C(=O)OC)(c3cc4c(cc3OC)N(C)[C@H]3[C@@](O)(C(=O)OC)[C@H](OC(C)=O)[C@]5(CC)C=CCN6CC[C@]43[C@@H]65)C2)C1` [VINBLASTINE], the results for the “Ratio IC50” value in assay [6] and in [7] were 106.2 and 679.5, respectively.

On to `O=C(Nc1ccc(N(CCCl)CCCl)cc1)Nc1ccc2ncnc(Nc3ccc(Cl)c(Cl)c3)c2c1`, for which the IC50 in assay [1] turned out to be 2.6 µM; in assay [2], 5.61 µM; in [3], 6.75 µM; in assay [4] it was 6.45 µM; in assay [5] it was 2.79 µM. The “Ratio IC50” value in assay [6] worked out at 2.16; in assay [7], 2.6.

Consider `O=C(Nc1ccc(N(CCCl)CCCl)cc1)Nc1ccc2ncnc(Nc3cccc(Br)c3)c2c1`, for which the concentration for half-maximal inhibition (IC50) came out at 0.95 µM in assay [1]; 4.58 µM in [2]; 2.62 µM in [3]; 6.92 µM in [4]; 2.17 µM in [5]; 8.04 µM in assay [9]. The same compound registered an IC50 in [10] of 10.1 µM. The “Ratio IC50” value was 4.82 in assay [6] and 2.76 in [7].

In the case of `O=C(Nc1ccc(N(CCCl)CCCl)cc1)Nc1ccc2ncnc(Nc3ccc(Oc4ccccc4)cc3)c2c1`, the IC50 stood at 4.77 µM in assay [1]; 7.99 µM in assay [2]; 10.9 µM in [3]; 8.47 µM in assay [4]; 12.4 µM in assay [5]. Also, the figures for the “Ratio IC50” value in assay [6] and in assay [7] were 1.67 and 2.28, respectively.

Regarding `O=C(Nc1ccc(N(CCCl)CCCl)cc1)Nc1ccc2ncnc(Nc3ccc(Cl)c(C(F)(F)F)c3)c2c1`, the 50% inhibitory concentration (IC50) in assay [1] came to 4.77 µM; in assay [2], 5.36 µM; in assay [3] it was 5.28 µM; in assay [4] it was 7.44 µM; in assay [5] it was 5.34 µM. Moreover, the “Ratio IC50” value in assay [6] came out at 1.12; in assay [7], 1.11.

For `O=C(Nc1ccc(N(CCCl)CCCl)cc1)Nc1ccc2ncnc(Nc3cccc(C(F)(F)F)c3)c2c1`, the IC50 in assay [1] was found to be 3.97 µM; in [2], 4.57 µM; in assay [3] it was 4.68 µM; in assay [4], 5.3 µM; in assay [5], 5.97 µM. Also, the “Ratio IC50” value came to 1.15 in assay [6] and 1.17 in assay [7].

`O=C(Nc1ccc(N(CCCl)CCCl)cc1)Nc1ccc2ncnc(Nc3cccc(F)c3)c2c1`: the IC50 was found to be 2.51 µM in assay [1]; 3.46 µM in assay [2]; 4.28 µM in assay [3]; 10.1 µM in assay [4]; 9.62 µM in assay [5]. The results for the “Ratio IC50” value in assay [6] and in assay [7] were 1.38 and 1.7, respectively.

As to `O=C(Nc1ccc(N(CCCl)CCCl)cc1)Nc1ccc2ncnc(Nc3ccc(F)cc3)c2c1`, the 50% inhibitory concentration (IC50) in assay [1] was 0.74 µM; in assay [2] it was 3.16 µM; in assay [3], 1.24 µM; in assay [4] it was 3.43 µM; in [5] it was 3.18 µM; in [9], 11.6 µM. In [10], this compound came in with an IC50 of 8.24 µM. In addition, the outcome in assay [11] was Active. Moreover, the “Ratio IC50” value in [6] was 4.27; in [7] it was 1.67.

As to `O=C(Nc1ccc(N(CCCl)CCCl)cc1)Nc1ccc2ncnc(Nc3ccc(OCc4ccccn4)c(Cl)c3)c2c1`, the IC50 in [1] was determined as 1.41 µM; in [2], 4.58 µM; in [3] it was 2.65 µM; in assay [4], 4.62 µM; in assay [5], 2.22 µM. The “Ratio IC50” value in assay [6] is recorded as 3.24; in assay [7], 1.88.

Regarding `COc1cccc(Nc2ncnc3ccc(NC(=O)Nc4ccc(N(CCCl)CCCl)cc4)cc23)c1`, the IC50 amounted to 1.32 µM in assay [1]; 3.58 µM in [2]; 3.38 µM in [3]; 2.59 µM in assay [4]; 2.44 µM in assay [5]; 8.79 µM in assay [9]. In assay [10], this compound showed a 50% inhibitory concentration (IC50) of 9.44 µM. For the same compound, the “Ratio IC50” value in assay [6] came to 2.71; in assay [7] it was 2.56.

On to `CC(=O)O[C@H]1C(=O)[C@@]2(C)[C@H]([C@H](OC(=O)c3ccccc3)[C@]3(O)C[C@H](OC(=O)[C@H](O)[C@@H](NC(=O)c4ccccc4)c4ccccc4)C(C)=C1C3(C)C)[C@]1(OC(C)=O)CO[C@@H]1C[C@@H]2O` [PACLITAXEL], for which the “Ratio IC50” value is 143 in [6] and 423 in assay [7].

For `O=C(Nc1ccc(N(CCCl)CCCl)cc1)Nc1ccc2ncnc(Nc3ccc(F)c(Br)c3)c2c1`, the 50% inhibitory concentration (IC50) in assay [1] is 2.68 µM; in assay [2] it was 4.4 µM; in assay [3], 4.74 µM; in assay [4], 7.1 µM; in assay [5], 5.99 µM. In addition, the results for the “Ratio IC50” value in assay [6] and in [7] were 1.64 and 1.77, respectively.

For the compound `COc1ccc(Nc2ncnc3ccc(NC(=O)Nc4ccc(N(CCCl)CCCl)cc4)cc23)cc1Cl`, the IC50 in assay [1] turned out to be 0.8 µM; in [2], 3.34 µM; in [3], 3.75 µM; in assay [4], 5.51 µM; in assay [5], 5.27 µM; in assay [9], 6.94 µM. For the same compound, in [10], inhibition was half-maximal at 8.02 µM (IC50). In assay [11], the outcome was Active. Besides, the “Ratio IC50” value in [6] was 4.17; in assay [7] it was 4.68.

Turning to `C#Cc1cccc(Nc2ncnc3ccc(NC(=O)Nc4ccc(N(CCCl)CCCl)cc4)cc23)c1`, the IC50 in [1] was 0.5 µM; in [2], 2.29 µM; in [3] it was 2.33 µM; in [4], 6.27 µM; in assay [5] it was 3.47 µM. Moreover, the figures for the “Ratio IC50” value in [6] and in assay [7] were 4.58 and 4.66, respectively.

For the compound `COc1cc(Nc2ncnc3ccc(NC(=O)Nc4ccc(N(CCCl)CCCl)cc4)cc23)cc(OC)c1OC`, the IC50 was determined as 0.38 µM in assay [1]; 12.3 µM in assay [2]; 24.5 µM in assay [3]; 4.02 µM in assay [4]; 2.24 µM in assay [5]; 10.3 µM in assay [9]. For the same compound, the concentration for half-maximal inhibition (IC50) in assay [10] is 11 µM. For the same compound, the “Ratio IC50” value in assay [6] came out at 32.42; in assay [7], 64.5.

Source of the values: ChEMBL document CHEMBL1795344, “Design, synthesis and antitumor evaluation of phenyl N-mustard-quinazoline conjugates” (Bioorg Med Chem, 2011).
